In experiment [1] the target is Recombinant PDGF-BB (platelet-derived growth factor-BB) (UniProt P01127). As to the kind of experiment: SPR. (In general: Surface plasmon resonance follows binding to a sensor surface in real time, without labels.)
The next experiment has as its system FN-null fibroblasts. As to the kind of experiment: FN-null cell survival on CBD/14 with peptide in solution. Format: cell-based, mouse. The following applies: serum-free DMEM, 1nM PDGF-BB, 3d, viable cells counted. In outline: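 Mouse FN-null fibroblasts were maintained in DMEM with 10% FBS. 96-well plates were precoated with 0.125μM GST-tagged CBD/14, blocked with 2% BSA for 2h and washed. Cells were seeded at 4,000/well for 4h at 37°C in serum-free DMEM, and BSA medium with soluble test compound ±1nM PDGF-BB was added. After 3d at 37°C, viable spread cells were counted in five 10x fields in three replicate wells (mean ± SD, n=15).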

Another experiment deals with cell growth. As to conditions: RWRPK by itself; ref Hocking et al., 2008; cited from earlier work.
Experiment [2] deals with anastellin (FN630-704) with a Cys-tag at the C-terminus (human). As to the kind of experiment: radioligand binding.
Experiment [3] has as its target FN668-704, second half of anastellin, with cysteine at the C-terminus (human). In words: radioligand binding.
The target in another experiment is P4 (FN2043-2076) (human). As to the kind of experiment: radioligand binding.
In the next experiment the target is P3 (FN1853-1877) (human). In words: radioligand binding.
Experiment [4] concerns the target 125I-PDGF-BB (125I-radiolabeled platelet-derived growth factor-BB) (UniProt P01127 82-190, 125I label (site not stated)). As to the kind of experiment: radioligand binding.

As usually defined, the Kd is the equilibrium constant for the complex coming apart.

125I-PDGF-BB (125I-radiolabeled platelet-derived growth factor-BB) (from UniProt P01127 82-190) (ligand), sequence (P01127 82-190): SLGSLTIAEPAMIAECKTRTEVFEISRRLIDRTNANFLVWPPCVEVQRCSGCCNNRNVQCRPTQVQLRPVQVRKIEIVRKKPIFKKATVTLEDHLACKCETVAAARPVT
125I-PDGF-BB (125I-radiolabeled platelet-derived growth factor-BB) (UniProt P01127 82-190, 125I label (site not stated)), sequence (P01127 82-190): as above
Recombinant PDGF-BB (platelet-derived growth factor-BB), sequence (P01127 82-190): as above

For the molecule “anastellin (FN630-704) with a Cys-tag at the C-terminus (domain or fragment)”, the Kd in experiment [1] was 22.9 nM.
QWNAPQPSHISKYILRWRPK [Peptide P11]: the “FN-null cell survival on CBD/14, peptide in solution” value (“FN-null cell survival” below) in the experiment with FN-null fibroblasts is reported as “promoted PDGF-BB survival signals”.
In the case of RWRPK, the “FN-null cell survival” value with FN-null fibroblasts is “does not collaborate with PDGF-BB”. Besides, the “Cell growth” value in the experiment with cell growth is recorded as “inhibits cell growth”.
For “125I-PDGF-BB (125I-radiolabeled platelet-derived growth factor-BB) (from UniProt P01127 82-190) (ligand)”, the Kd in experiment [2] is 90 nM; in experiment [3], 80 nM; in the experiment with P4 (FN2043-2076) (human) it was 56 nM; with P3 (FN1853-1877) (human) it was 87 nM.
Regarding QPSHISKYILRWRPK [Peptide P5], the “FN-null cell survival” value in the experiment on FN-null fibroblasts is listed as “promoted PDGF-BB survival signals”.
QPSHISKYILRWRPKNSVGRWKEAT [P1 (FN634-658)] yielded a Kd in experiment [4] of 250 nM.
For QLISHQQYGHQEVTRFDFTTTSTST [P2 (FN680-704)], binding in experiment [4] was put at a Kd of 110 nM.

Values taken from publication PMC3961564 (The Journal of investigative dermatology, 2013).
